# Assay outcomes deposited in PubChem by several laboratories.
# Rows were chosen to be rich in hits. Some 1.8% of all compounds tested hit in one or more screens of this group.
# MC4R ag barr: activates human MC4R beta-arrestin recruitment; P32245; U2OS MC4R beta-arrestin complementation, luminescence; percent of melanotan II response, DMSO zero; activation, % at 8.9 µM; 0.98% of 360,000 active; AID 540308;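 active = activation above a per-plate cutoff, the mean activation of sample wells on that plate plus 3 SD, cut at about 8% in these data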
# NTR1 agonist: NTR1 (human) agonism | P30989 | NTR1-U2OS beta-arrestin-GFP spot imaging, agonist mode | activation, % at 20 µM | 0.17% of 330,000 active | AID 493036;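 active = activation at or above 40% of the spot to cytoplasm intensity ratio, with at least 20 cells analyzed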
# Target sequence (P30989 whole entry, looked up): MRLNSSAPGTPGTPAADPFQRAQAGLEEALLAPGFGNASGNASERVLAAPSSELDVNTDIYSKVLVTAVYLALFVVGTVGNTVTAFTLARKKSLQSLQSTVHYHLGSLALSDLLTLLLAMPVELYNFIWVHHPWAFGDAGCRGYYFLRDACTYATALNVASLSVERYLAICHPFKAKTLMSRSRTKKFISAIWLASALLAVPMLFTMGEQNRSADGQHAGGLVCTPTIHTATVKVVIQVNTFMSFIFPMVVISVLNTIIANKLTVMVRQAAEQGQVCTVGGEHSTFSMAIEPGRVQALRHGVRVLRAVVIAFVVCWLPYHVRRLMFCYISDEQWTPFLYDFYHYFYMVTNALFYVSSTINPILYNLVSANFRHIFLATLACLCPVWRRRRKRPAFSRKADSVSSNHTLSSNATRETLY
# MC4R antag cAMP: blocks human MC4R cAMP signaling; 0.48% of 360,000 active; inhibition, % at 6.5 µM; AID 540295; MC4R-expressing cells, MTII-stimulated cAMP, LANCE TR-FRET; P32245;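 active = inhibition above its plate's cutoff, the mean of tested wells on that plate plus 3 SD, cut at about 29% in these data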
#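 Material: U2OS-MC4R stable cell line | Reagent: Melanotan II challenge after compound preincubation | Doses: One concentration, 6.5 µM nominal | Incubation: 30-min compound preincubation, 1-h Melanotan II challenge, 1-h detection, room temperature | Signal: TR-FRET cAMP assay | Replicates: One well per compound, no replicates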
# AI-2 QS mod: modulators of Vibrio harveyi AI-2 quorum sensing system; Vibrio harveyi JMH597 AI-2 luminescence/OD600 ratio, 9 h; active compounds read low; strain lacks LuxN and CqsS sensors; 0 = neutral-control median; activity change, % at 7.5 µM; 0.4% of 300,000 active; AID 2094; in the data active = activity change below about -75%, passing the limit was not always enough;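 note: luminescence divided by OD600 gain over 9 h not by final OD600 alone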
# MC4R barr conf: human MC4R beta-arrestin agonism confirmation | shares compounds with MC4R ag barr | U2OS MC4R beta-arrestin recruitment, luminescence; scaled DMSO 0%, Melanotan II 100% | activation, % at 8.9 µM | 31% of 2,400 active | AID 602192;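 active = mean activation across replicates above the hit cutoff set in the earlier primary screen, cut at about 8% in these data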
# MOR-DOR barr ag: counter-screen for MC4R agonists: agonists of mu-delta opioid heterodimer; 5.8% of 2,400 active; activation, % at 9.2 µM; U2OS PathHunter beta-arrestin, beta-gal luminescence; percent of deltorphin B response, DMSO zero; shares compounds with MC4R ag barr;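 active = mean activation across replicates exceeds the hit threshold derived in the earlier primary screen, cut at about 18% in these data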
# Hits are given with their value; i = inactive; nt = no result given.
SMILES,MC4R ag barr,NTR1 agonist,MC4R antag cAMP,AI-2 QS mod,MC4R barr conf,MOR-DOR barr ag
OC1(C#Cc2c(-c3ccsc3)oc3ccc(N4CCOCC4)cc23)CCCCC1,13,i,i,i,i,i
COC(=O)c1c(NC(=O)CSc2ncnc3ccccc23)sc(C)c1C,15,i,i,i,i,i
O=C(O)/C=C/c1cn(-c2ccccc2)nc1-c1ccc2c(c1)OCCO2,i,i,i,i,nt,nt
Cc1cc(C(=O)Nc2sc3c(c2C#N)CCCCC3)cs1,14,i,i,i,i,i
COc1ccccc1NC(=O)/C=C/c1cc([N+](=O)[O-])ccc1OC(F)F,i,i,i,i,nt,nt
Oc1oc(-c2ccccc2Br)nc1C=Nc1ccc(Br)cn1,21,i,i,i,10,i
CC(=O)Nc1cc(-c2ccc(C(=O)N3CCOCC3)cc2)cn2c(-c3ccc(F)cc3)cnc12,i,nt,i,nt,nt,nt
CC(=O)c1cccc(-c2cnc3c(NC=O)cc(-c4ccccc4F)cn23)c1,20,nt,i,nt,20,i
O=C1c2cccc([N+](=O)[O-])c2C(=O)N1c1cccnc1,i,i,i,i,nt,nt
CC(=O)Nc1sc2c(c1C#N)CCCC2,i,i,i,i,nt,nt
COc1c(O)cc(O)c2c(=O)cc(-c3ccccc3)oc12,i,i,i,nt,nt,nt
COc1ccc(-c2cnc3c(NC(C)=O)cc(-c4cccc(NS(C)(=O)=O)c4)cn23)cc1OC,i,nt,i,nt,nt,nt
CCN(c1ccccc1)S(=O)(=O)c1ccc(C(=O)N2CCN(c3ccccc3)CC2)cc1,i,i,i,nt,nt,nt
O=C(CSc1ccccc1F)NNC(=O)c1ccncc1,i,i,i,nt,nt,nt
C#CCn1c(=NC(=O)c2ccc(Cl)s2)sc2cccc(OC)c21,15,i,i,i,i,i
CCCOc1ccc(F)cc1-c1cc(C(=O)Nc2ccc(C(C)C)cc2)[nH]n1,21.1,nt,i,nt,i,i
O=c1ccc2cc(S(=O)(=O)N3CCN(c4ccccc4)CC3)ccc2[nH]1,i,i,i,i,nt,nt
Cc1ccccc1NC(=O)Cc1nc(COC(=O)c2cc(Br)ccc2O)cs1,16.5,i,i,nt,i,i
CCOc1ccc2nc(SCC(=O)NC3CCCc4ccccc43)sc2c1 (stereo not given),31,i,i,i,i,i
COc1ccc(CN2CCN(S(=O)(=O)c3ccc(NC(C)=O)cc3)CC2)cc1,i,i,i,i,nt,nt
COc1ccc(C(=O)COC(=O)c2ccc(-n3cnnn3)cc2)c(OC)c1,13,i,i,i,i,i
COc1ccc(-c2cc(NC=O)c3ncc(-c4cccc(C(F)(F)F)c4)n3c2)c(OC)c1,20.4,nt,i,nt,12.9,i
COc1cccc(C=NNc2nc3ccccc3s2)c1OC,22,nt,i,nt,i,i
COc1ccc(CNC(=O)Nc2nc(C(N)Cc3ccc(C(F)(F)F)cc3)cs2)cc1 (stereo not given),15.9,nt,i,nt,17.4,i
O=C1CC(SC(=NCc2ccc3c(c2)OCO3)Nc2ccccc2)C(=O)N1c1ccccc1 (stereo not given),21.4,i,i,i,i,i
SMILES,MC4R ag barr,NTR1 agonist,MC4R antag cAMP,AI-2 QS mod,MC4R barr conf,MOR-DOR barr ag
O=C(CCCCn1c(=O)c2ccccc2n(Cc2ccc(Cl)cc2)c1=O)NCc1ccco1,12,i,i,i,i,i
Cc1ccc(C2=N/C(=C\c3ccc(F)cc3)C(=O)N2)cc1,22.1,i,i,nt,i,i
O=C(Nc1ccc(F)cc1)c1sc2cc(C(F)(F)F)cnc2c1-c1cccs1,11.0,i,i,i,i,i
Cc1nc2c3ccccc3nc(SCC(=O)c3ccc(Cl)cc3)n2n1,11,i,i,i,14,i
CCC(C)N1CCN(S(=O)(=O)Cc2ccccc2)CC1 (stereo not given),i,i,i,i,nt,nt
O=C(Nc1cc(N2CCOCC2)ncn1)c1ccc(F)cc1,i,i,i,i,nt,nt
O=C1CC(SC(=Nc2ccccc2)Nc2ccccc2)C(=O)N1c1ccc(Cl)c(Cl)c1 (stereo not given),9.7,i,i,i,i,i
Clc1ccc(Cl)c(OCCCCNCc2ccccc2)c1,10.2,i,i,i,15.7,i
O=C(CNC(=O)c1cccs1)N/N=C/c1cccc(Cl)c1,i,i,i,i,nt,nt
CCOC(=O)CNC(=O)CSc1nc2cccnc2n1Cc1ccccc1,i,i,i,i,nt,nt
COc1cccc(NC(=O)CCC2CCN(C(=O)c3cccc(NC(C)=O)c3)CC2)c1,i,i,i,i,nt,nt
CCC1(C)Cc2c(sc3nc(SCC(=O)c4ccccc4)[nH]c(=O)c23)CO1 (stereo not given),11.7,i,i,i,i,i
COc1ccccc1C(=O)NCCC(=O)N1CCN(c2ccccc2O)CC1,i,i,i,i,nt,nt
O=C(CCCn1c(SCC(=O)c2ccc(Cl)cc2)nc2ccccc2c1=O)NCc1ccco1,19,i,i,i,i,29
O=C(N/N=C/C(Cl)=C/c1ccccc1)c1ccc2c(c1)OCO2,i,i,i,nt,nt,nt
COc1cc(/C=C2\CC/C(=C\c3cc(OC)c(O)c(OC)c3)C2=O)cc(OC)c1O,21.0,i,i,nt,55.7,35.5
COc1ccc(NC(=O)c2sc3cc(C(F)(F)F)cnc3c2-c2cccs2)cc1,9.8,i,i,i,i,i
O=C(c1ccco1)N(Cc1cccc(Cl)c1)C1CCS(=O)(=O)C1 (stereo not given),i,i,i,i,nt,nt
O=C(CCn1cnc2ccccc2c1=O)Nc1nc(-c2ccc(Br)cc2)cs1,10.8,i,i,i,i,35.0
CN(C(=O)c1cccc(NC(=O)Cc2ccc(NC(=O)C3CCN(C(=O)C4CCCC4)CC3)cc2)c1)C1CC1,i,nt,i,nt,nt,nt
O=C(COc1cc(Cl)ccc1Cl)Nc1ccc2[nH]c(=O)[nH]c2c1,12.3,i,i,i,i,i
CC(NS(=O)(=O)c1ccc2c(c1)CC(=O)N2C)c1ccccc1 (stereo not given),i,i,i,i,nt,nt
Clc1ccc(Cn2cc(/C=N/n3cnnc3)c3ccccc32)c(Cl)c1,16,i,i,i,11,i
C/C=C/C1=CC(=O)C[C@H](c2ccc(OC)c(OC)c2)C1,i,i,i,nt,nt,nt
COc1ccc(OC)c(CNS(=O)(=O)c2c(C)nc3scc(C)n3c2=O)c1,i,i,i,i,nt,nt
O=C(NN=Cc1ccccc1OC(F)F)c1cccc(S(=O)(=O)N2CCCC2)c1,i,i,i,nt,nt,nt
NC(=O)c1c(NC(=O)Cn2nc(C(=O)O)c3ccccc3c2=O)sc2c1CCCC2,10.4,i,i,i,i,i
Cn1c(SCC(=O)c2ccc3c(c2)Cc2ccccc2-3)nnc1-c1ccccc1,11,i,i,i,9.4,i
